Only some compounds are listed: those with a hit (about 1.8% of all), similar ones and a draw of the others.
UHRF1 binding – human UHRF1 methylated DNA binding inhibitors | Q96T88 | inhibition, % at 4.4 µM | UHRF1 binding to methylated oligo, TR-FRET | 0.75% of 370,000 active | AID 687016;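 further: UHRF1 SRA domain binding a hemimethylated CpG hairpin DNA probe; 0% = median of test compound wells and 100% = reference inhibitor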
LEDGF integ inh – blocks HIV-1 LEDGF/p75-dependent DNA integration; TR-FRET IN-LEDGF/p75 DNA integration, Eu/Cy5; 0.64% of 370,000 active; inhibition, % at 3.7 µM; AID 743269;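 active means inhibition above the screen-wide mean plus 3 SD, cut at about 13% in these data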;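 further: signal is the Cy5 over europium emission ratio at 671 and 618 nm; 0% = plate median of compound wells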
TDP2 absorb – TDP2 (human) inhibition, absorbance primary screen. AID 720702. recombinant TDP2, T5PNP hydrolysis, p-nitrophenol absorbance 415 nm. O95551. 0.34% of 370,000 active. inhibition, % at 12.8 µM;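 active means inhibition above the mean of all tested compounds plus 3 SD, set per campaign, cut at about 25% in these data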;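 further: 0% = DMSO with enzyme and 100% = buffer with substrate but no TDP2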
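test system = human TDP2 enzyme | input = TDP2 enzyme at 120 nM final | medium = 50 mM Tris-HCl pH 7.5 with Mg2+, KCl, DTT, BSA | also added = T5PNP substrate, 5 mM | times = 2 h at 37 °C | technique = epi absorbance | benchmarks = high control without enzyme, low control DMSO plus TDP2 | replication = each compound tested once, singlicate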
MBD2 inh – MBD2-methylated oligo binding inhibition. 0.31% of 370,000 active. TR-FRET, MBD2 binding to methylated oligonucleotide. inhibition, % at 4.4 µM. Q9UBB5; in the data active means inhibition above about 13%
Target sequence (Q9UBB5 whole entry, looked up): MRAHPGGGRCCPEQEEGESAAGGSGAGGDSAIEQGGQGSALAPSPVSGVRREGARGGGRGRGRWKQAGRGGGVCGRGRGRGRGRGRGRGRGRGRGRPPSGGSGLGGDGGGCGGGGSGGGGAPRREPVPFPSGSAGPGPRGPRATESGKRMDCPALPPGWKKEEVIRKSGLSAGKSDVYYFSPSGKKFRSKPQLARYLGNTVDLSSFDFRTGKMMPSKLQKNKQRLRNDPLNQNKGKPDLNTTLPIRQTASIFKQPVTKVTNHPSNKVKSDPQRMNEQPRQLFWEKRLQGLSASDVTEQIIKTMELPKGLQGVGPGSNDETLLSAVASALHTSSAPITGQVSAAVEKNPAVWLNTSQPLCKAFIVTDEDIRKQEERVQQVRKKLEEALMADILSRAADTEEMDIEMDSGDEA
NSD2 inh – NSD2 (human) methyltransferase inhibition; O96028; NSD2 peptide methylation, AlphaScreen, 120 min; inhibition, % at 12.5 µM; 0.54% of 310,000 active; AID 743445; in the data active means inhibition above about 50%
Casp6 inh – inhibitors of human caspase-6; P55212; purified caspase-6, Z-VEID-R110 cleavage fluorescence; inhibition, % at 12.5 µM; 0.53% of 350,000 active; AID 686996;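 active means mean inhibition across replicates at least about 35%, with every replicate also reaching that limit, limit read from the data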;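 further: 0% = median of neutral control wells and 100% = no fluorescence left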
Target sequence (P55212 24-179 limits assumed): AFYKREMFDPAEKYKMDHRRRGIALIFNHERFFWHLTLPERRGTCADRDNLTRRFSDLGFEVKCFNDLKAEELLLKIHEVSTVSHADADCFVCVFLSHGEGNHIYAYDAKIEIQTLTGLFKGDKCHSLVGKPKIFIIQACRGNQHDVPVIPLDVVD
Target sequence (P55212 194-293 limits assumed): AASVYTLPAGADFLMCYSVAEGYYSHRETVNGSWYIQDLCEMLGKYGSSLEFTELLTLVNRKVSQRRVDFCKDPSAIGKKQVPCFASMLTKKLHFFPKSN
UHRF1 DNA bind – counter-screen for MBD2 inhibitors: human UHRF1 methylated DNA binding inhibitors | inhibition, % at 4.4 µM | UHRF1 binding to methylated oligonucleotide, TR-FRET | 25% of 1,000 active | AID 720530 | shares compounds with MBD2 inh;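 further: UHRF1 SRA domain binding a labeled hemimethylated CpG hairpin DNA; 0% = vehicle only and 100% = reference inhibitor with vehicle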
MBD2 DBD conf – MBD2-DBD methyl-DNA binding inhibition, TR-FRET confirmation | shares compounds with MBD2 inh | 26% of 1,000 active | inhibition, % at 4.4 µM | AID 720531 | TR-FRET MBD2-DBD binding to methylated oligonucleotide; in the data active means inhibition above about 14%
TDP2 inh conf – human TDP2 inhibition, confirmation. shares compounds with TDP2 absorb. recombinant human TDP2, absorbance read-out. inhibition, % at 12.8 µM. 22% of 1,100 active; in the data active means inhibition above about 25%;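 further: 0% = vehicle with enzyme and 100% = no enzyme buffer only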
IN multimer act – counter-screen for LEDGF/p75 integration inhibitors: HIV-1 integrase multimerization activators; shares compounds with LEDGF integ inh; TR-FRET HIV-1 integrase multimerization, biochemical; activation, % at 7.7 µM; 17% of 2,000 active; AID 1053131; in the data active means activation above about 8.9%
TR-FRET interf – TR-FRET optical interference, LEDGF/p75 integration counter-screen; TR-FRET optical interference counterscreen, HIV-1 IN multimerization; shares compounds with LEDGF integ inh; inhibition, % at 7.7 µM; AID 1053135; 2,000 tested, under 10 active;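 active means inhibition above the mean over all tested compounds plus 3 SD, which no compound reached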;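 further: 0% = integrase with antibodies and DMSO and 100% = antibodies without integrase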
IN-LEDGF confirm – LEDGF/p75-dependent HIV-1 integration inhibition, confirmation. inhibition, % at 3.7 µM. TR-FRET LEDGF/p75-dependent HIV-1 integration, biochemical. 36% of 2,000 active. shares compounds with LEDGF integ inh; in the data active means inhibition above about 14%
Active calls of the source: *; · = no result shown. Unless noted, no stated cut-off is given here; in the data, active means inhibition above about 21%; inactive means the rest.

SMILES	UHRF1 binding	LEDGF integ inh	TDP2 absorb	MBD2 inh	NSD2 inh	Casp6 inh	UHRF1 DNA bind	MBD2 DBD conf	others
CCOCCCn1c(N)c(C(=O)Nc2sc3c(c2C(=O)OC)CCCC3)c2nc3ccccc3nc21	14	31*	70*	14*	4	·	6	2	TDP2 inh conf=1;IN multimer act=2;TR-FRET interf=-10;IN-LEDGF confirm=-2
COC(=O)C1=C(c2ccc(-c3ccccc3)c(F)c2)C[C@@H]2CC[C@H]1N2C(=O)NCCNC(C)=O	-2	0	-5	2	·	-2	·	·
COC(=O)[C@@H]1[C@@H](CO)[C@@H]2Cn3c(ccc(C4=CCCC4)c3=O)[C@H]1N2C(=O)CC1CC1	·	·	·	·	·	4	·	·
CCN1C(=O)C(=C2C=C(C)N(Cc3ccco3)C(C)=C2)C(=O)N(CC)C1=S	4	-3	2	1	-7	·	·	·
COc1cc2c(cc1OC)-c1c3c(cc4c1[C@@H](C2)N(C)CC4)OCO3	50*	16*	56*	46*	·	48*	30*	20*	TDP2 inh conf=52*;IN multimer act=5;TR-FRET interf=-17;IN-LEDGF confirm=8
CCN(CC)c1ccc(/C=C2/C(=O)NC(=O)N(Cc3ccco3)C2=O)cc1	72*	71*	17	18*	45	·	29*	14*	IN multimer act=6;TR-FRET interf=-29;IN-LEDGF confirm=30*
O=C(COc1ccc(Cl)cc1)NCCc1cnc[nH]1	-2	5	-2	52*	-2	1	8	1
Cc1ccc(-c2cc(-c3ccccc3)cc(-c3ccccc3)[n+]2-c2ccccc2C(=O)O)cc1	21*	3	8	19*	·	0	12	28*
CN1CCC(O)(c2ccccc2)C(C(=O)c2ccccc2)C1 (centres undefined)	9	-3	-6	4	10	·	·	·
CCCCCn1c(N)c(C(=O)NCCN2CCOCC2)c2nc3ccccc3nc21	0	6	-13	0	-25	·	·	·
Cc1ccc2ccccc2c1NC(=O)CNC1CCCCC1	0	0	8	18*	-5	·	4	5
COC(=O)C[C@H]1CC[C@@H]2NC[C@@H](O)COC[C@H]2O1	·	·	·	·	·	-3	·	·
COc1cc(C(c2c(C)[nH]n(-c3ccccc3)c2=O)c2c(C)[nH]n(-c3ccccc3)c2=O)cc(OC)c1OC	18	43*	90*	14*	17	21	3	2	TDP2 inh conf=56*;IN multimer act=3;TR-FRET interf=-12;IN-LEDGF confirm=5
CC(C)CCn1c(N)c(C(=O)OCC2CCCO2)c2nc3ccccc3nc21 (centres undefined)	-7	-1	4	1	-20	·	·	·
C[C@@H]1CN([C@H](C)CO)C(=O)c2c(c3ccccc3n2C)-c2ccccc2CO[C@H]1CN(C)C(=O)Oc1ccccc1	·	·	·	·	·	1	·	·
O=C(Cc1cccnc1)N1CCCCN2[C@H](C1)[C@@H](c1ccc(C#CC3CC3)cc1)[C@@H]2CO	·	·	·	·	·	1	·	·
O=C1NC(=O)N(CCc2ccc(F)cc2)C(=O)/C1=C/c1ccco1	97*	80*	14	74*	·	83*	23*	16*	IN multimer act=8;TR-FRET interf=-31;IN-LEDGF confirm=16*
COC(=O)[C@H]1[C@H](CO)[C@H]2Cn3c(ccc(/C=C/c4ccccc4)c3=O)[C@@H]1N2CC1CCCC1	·	·	·	·	·	3	·	·
CN(C)c1ccc(/C=C2/C(=O)NC(=O)N(Cc3ccco3)C2=O)cc1	68*	66*	15	15*	34	81*	25*	11	IN multimer act=2;TR-FRET interf=-12;IN-LEDGF confirm=14*
COC(=O)[C@H]1[C@H](CO)[C@H]2Cn3c(cccc3=O)[C@@H]1N2Cc1nccs1	·	·	·	·	·	-1	·	·
Cc1cc(/C=C2\C(=O)NC(=O)N(Cc3ccccc3)C2=O)c(C)n1C1CC1	-6	1	1	0	2	2	·	·
CCC(=O)N1[C@@H]2c3ccc(-c4cccc(F)c4)c(=O)n3C[C@H]1[C@H](CO)[C@H]2C(=O)OC	·	·	·	·	·	2	·	·
O=C1NC(=S)N(c2ccccc2)C(=O)/C1=C/c1ccco1	91*	54*	7	58*	·	95*	100*	89*	IN multimer act=14*;TR-FRET interf=-49;IN-LEDGF confirm=73*
C#CCCC[C@@H]1OC(=O)CNC(=O)C([C@@H](C)CC)NC(=O)[C@@H]2CCCN2C(=O)C([C@@H](C)CC)OC(=O)[C@H](Cc2ccccc2)N(C)C(=O)[C@H](C(C)C)NC(=O)C1(C)C (some centres undefined)	43*	5	-9	15*	·	1	7	2
O=C(O)[C@H]1[C@H](CO)[C@H]2Cn3c(ccc(-c4cncnc4)c3=O)[C@@H]1N2C(=O)NC1CCCC1	·	·	·	·	·	0	·	·
SMILES	UHRF1 binding	LEDGF integ inh	TDP2 absorb	MBD2 inh	NSD2 inh	Casp6 inh	UHRF1 DNA bind	MBD2 DBD conf	others
CCc1ccc(N2C(=O)NC(=O)/C(=C/c3cccn3CCOc3ccc(C)cc3)C2=O)cc1	0	-2	3	2	6	10	·	·
O=C(O)C1CN2CCC1CC2 (centres undefined)	-1	1	9	14*	-2	0	7	3
CC[n+]1c(-c2ccccc2)c2cc(N)ccc2c2ccc(N)cc21	72*	42*	34*	70*	178*	99*	77*	80*	TDP2 inh conf=22;IN multimer act=7;TR-FRET interf=-33;IN-LEDGF confirm=70*
CN1[C@@H]2Cn3c(cccc3=O)[C@H]1[C@@H](C(=O)NCC1CC1)[C@@H]2CO	·	·	·	·	·	0	·	·
COC(=O)C1=C(c2ccc(F)cc2OCc2ccccc2)C[C@@H]2CC[C@H]1N2C(=O)NCCOc1ccccc1Cl	1	-2	-6	16*	·	-1	-3	2
COC(=O)C1=C(c2c(C)noc2C)C[C@@H]2CC[C@H]1N2C(=O)N1CCC(O)CC1	0	0	9	28*	·	2	4	2
COC1C(C)OC(OC2CC(C)(O)Cc3cc4c(c(O)c32)C(=O)c2c(O)cc3c(c2C4=O)OC2OC3(C)C(O)C(N(C)C)C2O)C(OC)C1(C)OC (centres undefined)	97*	3	-3	107*	·	18	102*	109*
O=C(O)[C@@H]1[C@@H](CO)[C@@H]2Cn3c(ccc(C4=CCCCC4)c3=O)[C@H]1N2C(=O)Cc1ccccn1	·	·	·	·	·	1	·	·
